From ChEMBL document CHEMBL1926577, “Novel 1,3,4-heterodiazole analogues: synthesis and in-vitro antitumor activity” (2012)

Key:
Format in all cases: functional
786-0 = assay: Growth inhibition of human 786-0 cells at 10 uM after 48 hrs by coulter counter method; conditions: 786-0, 48 h, read-out: GI
Outline: (§1)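 NCI 60-cell-line panel, single dose. Compound dissolved first in DMSO, then diluted in phosphate-buffered saline so that every final dilution held under 1% DMSO. Duplicate wells received cells at 6 × 10⁴ cells/ml. Controls held PBS/DMSO at the same dilution. Plates were incubated 48 h at 37 °C under 5% CO₂. Cells were then diluted 10-fold in saline and counted on a Coulter counter, with counts corrected for the dilution. Results are given as percent growth inhibition.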

SN12C = assay: Growth inhibition of human SN12C cells at 10 uM after 48 hrs by coulter counter method; conditions: read-out: GI; outline: as §1
NCI-H23 = assay: Growth inhibition of human NCI-H23 cells at 10 uM after 48 hrs by coulter counter method; conditions: NCI-H23, 48 h, read-out: GI; outline: as §1
NCI-H322M = assay: Growth inhibition of human NCI-H322M cells at 10 uM after 48 hrs by coulter counter method; conditions: read-out: GI; outline: as §1
NCI-H522 = assay: Growth inhibition of human NCI-H522 cells at 10 uM after 48 hrs by coulter counter method; conditions: NCI-H522, 48 h, read-out: GI; outline: as §1
PC-3 = assay: Growth inhibition of human PC3 cells at 10 uM after 48 hrs by coulter counter method; conditions: PC-3, 48 h, read-out: GI; outline: as §1
T47D = assay: Growth inhibition of human T47D cells at 10 uM after 48 hrs by coulter counter method; conditions: read-out: GI; outline: as §1
MDA-MB-468 = assay: Growth inhibition of human MDA-MB-468 cells at 10 uM after 48 hrs by coulter counter method; conditions: MDA-MB-468, 48 h, read-out: GI; outline: as §1
MOLT-4 = assay: Growth inhibition of human MOLT4 cells at 10 uM after 48 hrs by coulter counter method; conditions: MOLT-4, 48 h, read-out: GI; outline: as §1
K562 = assay: Growth inhibition of human K562 cells at 10 uM after 48 hrs by coulter counter method; conditions: K562, 48 h, read-out: GI; outline: as §1
SNB-75 = assay: Growth inhibition of human SNB75 cells at 10 uM after 48 hrs by coulter counter method; conditions: SNB-75, 48 h, read-out: GI; outline: as §1
BT-549 = assay: Growth inhibition of human BT549 cells at 10 uM after 48 hrs by coulter counter method; conditions: BT-549, 48 h, read-out: GI; outline: as §1
NCI/ADR-RES = assay: Growth inhibition of human NCI/ADR-RES cells at 10 uM after 48 hrs by coulter counter method; conditions: read-out: GI; outline: as §1
HCT-116 = assay: Growth inhibition of human HCT116 cells at 10 uM after 48 hrs by coulter counter method; conditions: HCT-116, 48 h, read-out: GI; outline: as §1
SF-268 = assay: Growth inhibition of human SF268 cells at 10 uM after 48 hrs by coulter counter method; conditions: SF-268, 48 h, read-out: GI; outline: as §1
U-251 = assay: Growth inhibition of human U251 cells at 10 uM after 48 hrs by coulter counter method; conditions: U-251, 48 h, read-out: GI; outline: as §1
UACC-257 = assay: Growth inhibition of human UACC257 cells at 10 uM after 48 hrs by coulter counter method; conditions: UACC-257, 48 h, read-out: GI; outline: as §1
A498 = assay: Growth inhibition of human A498 cells at 10 uM after 48 hrs by coulter counter method; conditions: A498, 48 h, read-out: GI; outline: as §1
A549 = assay: Growth inhibition of human A549 cells at 10 uM after 48 hrs by coulter counter method; conditions: A549, 48 h, read-out: GI; outline: as §1
SF-295 = assay: Growth inhibition of human SF295 cells at 10 uM after 48 hrs by coulter counter method; conditions: SF-295, 48 h, read-out: GI; outline: as §1
MDA-MB-435 = assay: Growth inhibition of human MDA-MB-435 cells at 10 uM after 48 hrs by coulter counter method; conditions: MDA-MB-435, 48 h, read-out: GI; outline: as §1
HCT-15 = assay: Growth inhibition of human HCT15 cells at 10 uM after 48 hrs by coulter counter method; conditions: HCT-15, 48 h, read-out: GI; outline: as §1
SK-MEL-28 = assay: Growth inhibition of human SK-MEL-28 cells at 10 uM after 48 hrs by coulter counter method; conditions: SK-MEL-28, 48 h, read-out: GI; outline: as §1
HT-29 = assay: Growth inhibition of human HT-29 cells at 10 uM after 48 hrs by coulter counter method; conditions: HT-29, 48 h, read-out: GI; outline: as §1
SK-MEL-2 = assay: Growth inhibition of human SK-MEL-2 cells at 10 uM after 48 hrs by coulter counter method; conditions: SK-MEL-2, 48 h, read-out: GI; outline: as §1
ACHN = assay: Growth inhibition of human ACHN cells at 10 uM after 48 hrs by coulter counter method; conditions: read-out: GI; outline: as §1
KM12 = assay: Growth inhibition of human KM12 cells at 10 uM after 48 hrs by coulter counter method; conditions: KM12, 48 h, read-out: GI; outline: as §1
RPMI-8226 = assay: Growth inhibition of human RPMI8226 cells at 10 uM after 48 hrs by coulter counter method; conditions: RPMI-8226, 48 h, read-out: GI; outline: as §1
SR = assay: Growth inhibition of human SR cells at 10 uM after 48 hrs by coulter counter method; conditions: read-out: GI; outline: as §1
UO-31 = assay: Growth inhibition of human UO31 cells at 10 uM after 48 hrs by coulter counter method; conditions: UO-31, 48 h, read-out: GI; outline: as §1
IGROV-1 = assay: Growth inhibition of human IGROV1 cells at 10 uM after 48 hrs by coulter counter method; conditions: IGROV-1, 48 h, read-out: GI; outline: as §1
UACC-62 = assay: Growth inhibition of human UACC62 cells at 10 uM after 48 hrs by coulter counter method; conditions: UACC-62, 48 h, read-out: GI; outline: as §1
CCRF-CEM = assay: Growth inhibition of human CCRF-CEM cells at 10 uM after 48 hrs by coulter counter method; conditions: read-out: GI; outline: as §1
SK-MEL-5 = assay: Growth inhibition of human SK-MEL-5 cells at 10 uM after 48 hrs by coulter counter method; conditions: SK-MEL-5, 48 h, read-out: GI; outline: as §1
NCI-H226 = assay: Growth inhibition of human NCI-H226 cells at 10 uM after 48 hrs by coulter counter method; conditions: NCI-H226, 48 h, read-out: GI; outline: as §1
SNB-19 = assay: Growth inhibition of human SNB19 cells at 10 uM after 48 hrs by coulter counter method; conditions: SNB-19, 48 h, read-out: GI; outline: as §1
EKVX = assay: Growth inhibition of human EKVX cells at 10 uM after 48 hrs by coulter counter method; conditions: read-out: GI; outline: as §1
LOX IMVI = assay: Growth inhibition of human LOXIMVI cells at 10 uM after 48 hrs by coulter counter method; conditions: read-out: GI; outline: as §1
HL-60(TB) = assay: Growth inhibition of human HL-60(TB) cells at 10 uM after 48 hrs by coulter counter method; conditions: HL-60, 48 h, read-out: GI
Outline: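 Single-dose screen on the NCI 60-line panel (leukemia subpanel). Compound is dissolved in DMSO and diluted in PBS, with final DMSO below 1%. Duplicate wells hold 6 × 10⁴ cells/ml at 37 °C, 5% CO₂, for 48 h. Cells are counted by Coulter counter after 10-fold saline dilution. Read-out is percent growth versus PBS/DMSO controls, expressed as % growth inhibition.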

M14 = assay: Growth inhibition of human M14 cells at 10 uM after 48 hrs by coulter counter method; conditions: M14, 48 h, read-out: GI; outline: as §1
TK-10 = assay: Growth inhibition of human TK10 cells at 10 uM after 48 hrs by coulter counter method; conditions: TK-10, 48 h, read-out: GI; outline: as §1
OVCAR-8 = assay: Growth inhibition of human OVCAR8 cells at 10 uM after 48 hrs by coulter counter method; conditions: OVCAR-8, 48 h, read-out: GI; outline: as §1
CAKI-1 = assay: Growth inhibition of human Caki1 cells at 10 uM after 48 hrs by coulter counter method; conditions: CAKI-1, 48 h, read-out: GI; outline: as §1
Malme-3M = assay: Growth inhibition of human MALME-3M cells at 10 uM after 48 hrs by coulter counter method; conditions: read-out: GI; outline: as §1
MCF7 = assay: Growth inhibition of human MCF7 cells at 10 uM after 48 hrs by coulter counter method; conditions: MCF7, 48 h, read-out: GI; outline: as §1

With `NC1=CC(N)=NC2OC(c3ccccc3)=NN12` (stereo not given) the inhibition of growth at 10 µM (786-0) was less than 10%, the inhibition of growth at 10 µM (SN12C) was less than 10% and the inhibition of growth at 10 µM (NCI-H23) was less than 10%. The inhibition of growth at 10 µM (NCI-H322M) was less than 10%, the inhibition of growth at 10 µM (NCI-H522) was less than 10% and the inhibition of growth at 10 µM (PC-3) was less than 10%. The inhibition of growth at 10 µM (T47D) was less than 10%, the inhibition of growth at 10 µM (MDA-MB-468) was less than 10% and the inhibition of growth at 10 µM (MOLT-4) was 10.4%. It also gave an inhibition of growth at 10 µM (K562) of less than 10%, an inhibition of growth at 10 µM (SNB-75) of less than 10% and an inhibition of growth at 10 µM (BT-549) of less than 10%. It also gave an inhibition of growth at 10 µM (NCI/ADR-RES) of less than 10%, an inhibition of growth at 10 µM (HCT-116) of less than 10% and an inhibition of growth at 10 µM (SF-268) of less than 10%. It also gave an inhibition of growth at 10 µM (U-251) of less than 10%, an inhibition of growth at 10 µM (UACC-257) of less than 10% and an inhibition of growth at 10 µM (A498) of less than 10%. It also gave an inhibition of growth at 10 µM (A549) of less than 10%, an inhibition of growth at 10 µM (SF-295) of 15.6% and an inhibition of growth at 10 µM (MDA-MB-435) of less than 10%. It also gave an inhibition of growth at 10 µM (HCT-15) of less than 10%, an inhibition of growth at 10 µM (SK-MEL-28) of less than 10% and an inhibition of growth at 10 µM (HT-29) of less than 10%. The inhibition of growth at 10 µM (SK-MEL-2) was less than 10%, the inhibition of growth at 10 µM (ACHN) was less than 10% and the inhibition of growth at 10 µM (KM12) was less than 10%. The inhibition of growth at 10 µM (RPMI-8226) was less than 10%, the inhibition of growth at 10 µM (SR) was 10.4% and the inhibition of growth at 10 µM (UO-31) was 27%. The inhibition of growth at 10 µM (IGROV-1) was less than 10%, the inhibition of growth at 10 µM (UACC-62) was less than 10% and the inhibition of growth at 10 µM (CCRF-CEM) was less than 10%. The inhibition of growth at 10 µM (SK-MEL-5) was less than 10%, the inhibition of growth at 10 µM (NCI-H226) was less than 10% and the inhibition of growth at 10 µM (SNB-19) was less than 10%. The inhibition of growth at 10 µM (EKVX) was less than 10%, the inhibition of growth at 10 µM (LOX IMVI) was less than 10% and the inhibition of growth at 10 µM (HL-60(TB)) was 15.6%. For the same molecule, the inhibition of growth at 10 µM (M14) was less than 10%, the inhibition of growth at 10 µM (TK-10) was less than 10% and the inhibition of growth at 10 µM (OVCAR-8) was less than 10%. The inhibition of growth at 10 µM (CAKI-1) was less than 10%, the inhibition of growth at 10 µM (Malme-3M) was less than 10% and the inhibition of growth at 10 µM (MCF7) was less than 10%.
